Data on nine compounds can be found in ChEMBL document CHEMBL1165965, “Synthesis and structure-activity relationships of 1,2,3,4-tetrahydropyrido[2,3-b]pyrazines as potent and selective inhibitors of the anaplastic lymphoma kinase” (Bioorg Med Chem, 2010).

By inhibition is commonly meant the share of the control response that was lost under treatment. A higher inhibition goes with a strong effect.

The target of experiment [1] is T1, Receptor-interacting serine/threonine-protein kinase 1 (Homo sapiens) (UniProt Q13546).
T1 sequence (whole entry): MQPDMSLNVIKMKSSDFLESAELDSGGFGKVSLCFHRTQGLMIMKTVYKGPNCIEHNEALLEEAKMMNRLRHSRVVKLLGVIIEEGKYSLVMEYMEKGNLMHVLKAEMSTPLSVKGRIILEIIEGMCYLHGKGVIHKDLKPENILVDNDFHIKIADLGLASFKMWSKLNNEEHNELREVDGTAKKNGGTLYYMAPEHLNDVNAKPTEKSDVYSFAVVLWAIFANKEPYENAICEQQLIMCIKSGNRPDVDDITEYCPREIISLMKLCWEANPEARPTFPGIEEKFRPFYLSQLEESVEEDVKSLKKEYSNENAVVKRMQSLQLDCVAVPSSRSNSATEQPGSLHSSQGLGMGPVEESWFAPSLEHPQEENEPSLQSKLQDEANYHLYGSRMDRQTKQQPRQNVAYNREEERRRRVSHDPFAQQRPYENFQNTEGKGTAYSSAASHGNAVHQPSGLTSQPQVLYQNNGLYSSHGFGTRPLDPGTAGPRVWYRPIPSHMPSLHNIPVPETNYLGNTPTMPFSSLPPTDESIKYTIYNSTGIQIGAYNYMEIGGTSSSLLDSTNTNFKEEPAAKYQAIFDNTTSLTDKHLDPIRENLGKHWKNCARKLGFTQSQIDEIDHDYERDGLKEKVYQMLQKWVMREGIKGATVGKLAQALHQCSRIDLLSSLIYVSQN
As to the kind of experiment: Inhibition of RIPK1 at 1 uM.

For experiment [2], the target named is T2, Serine/threonine-protein kinase BRSK2 (Homo sapiens) (UniProt Q8IWQ3).
T2 sequence (whole entry): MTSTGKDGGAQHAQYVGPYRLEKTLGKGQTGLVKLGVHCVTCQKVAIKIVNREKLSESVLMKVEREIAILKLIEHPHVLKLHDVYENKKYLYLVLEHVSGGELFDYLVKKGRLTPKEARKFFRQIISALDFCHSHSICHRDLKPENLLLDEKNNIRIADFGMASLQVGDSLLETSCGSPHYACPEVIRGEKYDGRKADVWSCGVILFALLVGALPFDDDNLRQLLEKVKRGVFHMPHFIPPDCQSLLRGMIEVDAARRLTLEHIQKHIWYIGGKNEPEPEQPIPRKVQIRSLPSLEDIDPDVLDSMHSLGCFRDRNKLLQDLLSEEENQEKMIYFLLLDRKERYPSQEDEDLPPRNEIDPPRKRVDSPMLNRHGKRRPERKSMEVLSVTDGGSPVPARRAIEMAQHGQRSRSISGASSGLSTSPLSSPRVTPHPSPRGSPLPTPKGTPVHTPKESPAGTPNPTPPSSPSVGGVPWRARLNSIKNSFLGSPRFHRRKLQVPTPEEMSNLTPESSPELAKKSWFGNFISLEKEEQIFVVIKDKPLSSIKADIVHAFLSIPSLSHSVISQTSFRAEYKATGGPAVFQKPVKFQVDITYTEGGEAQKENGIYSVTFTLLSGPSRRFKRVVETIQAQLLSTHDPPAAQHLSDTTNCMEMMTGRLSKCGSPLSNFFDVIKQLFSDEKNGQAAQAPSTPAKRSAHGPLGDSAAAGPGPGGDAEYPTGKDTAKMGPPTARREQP
As to the kind of experiment: Inhibition of BRSK2 at 1 uM. The method, boiled down:
(§1)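 Ambit KINOMEscan screen at a single concentration across a 250–400 kinase panel, recorded as percent inhibition. Selectivity was expressed as S(90), the fraction of kinases inhibited >90%.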

For experiment [3], the target named is Receptor tyrosine-protein kinase erbB-4 (Homo sapiens) (UniProt Q15303). Kind of experiment: Inhibition of ERBB4 at 1 uM. The method, boiled down:
(§2)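 Single-concentration screen using Ambit Bioscience KINOMEscan technology across a panel of 250–400 kinases. Per-kinase inhibition from this screen was summarized as S(90), the fraction of kinases inhibited by more than 90%.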

For experiment [4], the target named is Epidermal growth factor receptor (Homo sapiens) (UniProt P04626+P00533+Q15303+P21860). As to the kind of experiment: Inhibition of EGFR L747-T751del, Sins mutant at 1 uM. It is filed as protein assay. The method, boiled down: as §2
In experiment [5] the test system is Mast/stem cell growth factor receptor Kit (Homo sapiens), P10721 [V559D,T670I]. As to the kind of experiment: Inhibition of KIT V559D,T670I mutant at 1 uM. The method, boiled down:
(§3)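 Single-concentration screen on the Ambit KINOMEscan platform, run against a panel of 250–400 kinases. Per-kinase inhibition was also summarized as S(90), the fraction of kinases inhibited by more than 90%.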

Experiment [6] has as its system Mast/stem cell growth factor receptor Kit (Homo sapiens), P10721 [D816V]. Kind of experiment: Inhibition of KIT D816V mutant at 1 uM. The method, boiled down: as §3
For experiment [7], the target named is Insulin-like growth factor 1 receptor (Homo sapiens) (UniProt P08069). Kind of experiment: Inhibition of IGF1R at 1 uM. The method, boiled down: as §3
For experiment [8], the target named is T3, Cyclin-dependent kinase-like 2 (Homo sapiens) (UniProt Q92772).
T3 sequence (whole entry): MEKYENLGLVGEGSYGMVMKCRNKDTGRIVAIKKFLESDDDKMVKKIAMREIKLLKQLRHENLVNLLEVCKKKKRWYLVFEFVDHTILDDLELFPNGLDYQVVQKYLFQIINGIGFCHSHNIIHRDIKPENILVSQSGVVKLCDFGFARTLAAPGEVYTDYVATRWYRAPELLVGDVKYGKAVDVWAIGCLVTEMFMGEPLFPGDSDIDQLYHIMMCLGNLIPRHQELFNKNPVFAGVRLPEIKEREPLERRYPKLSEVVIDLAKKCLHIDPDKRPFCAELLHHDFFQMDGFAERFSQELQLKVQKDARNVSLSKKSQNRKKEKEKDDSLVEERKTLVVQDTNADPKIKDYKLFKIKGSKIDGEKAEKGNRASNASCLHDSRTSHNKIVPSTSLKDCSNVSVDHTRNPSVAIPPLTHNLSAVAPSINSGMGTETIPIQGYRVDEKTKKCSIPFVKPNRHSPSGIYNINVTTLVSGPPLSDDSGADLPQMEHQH
Kind of experiment: Inhibition of CDKL2 at 1 uM.

The subject of experiment [9] is Tyrosine-protein kinase ABL1 (Homo sapiens), P00519 [E255K]. As to the kind of experiment: Inhibition of ABL1 E255K mutant at 1 uM. The method, boiled down: as §1
The target of experiment [10] is Insulin receptor (Homo sapiens) (UniProt P06213). As to the kind of experiment: Inhibition of INSR at 1 uM. The method, boiled down:
as §3

In experiment [11] the test system is Tyrosine-protein kinase ABL1 (Homo sapiens), P00519 [F317I]. As to the kind of experiment: Inhibition of ABL1 F317I mutant at 1 uM.
In experiment [12] the target is Ephrin type-A receptor 7 (Homo sapiens) (UniProt Q15375). Kind of experiment: Inhibition of EPHA7 at 1 uM. The method, boiled down:
as §2

In experiment [13] the test system is Tyrosine-protein kinase ABL1 (Homo sapiens), P00519 [M351T]. Kind of experiment: Inhibition of ABL1 M351T mutant at 1 uM. The method, boiled down: as §1
The subject of experiment [14] is Phosphatidylinositol 4,5-bisphosphate 3-kinase catalytic subunit alpha isoform (Homo sapiens), P42336 [Q546K]. As to the kind of experiment: Inhibition of PIK3CA Q546K mutant at 1 uM.

Chain of Mast/stem cell growth factor receptor Kit (Homo sapiens), P10721 [V559D,T670I] (P10721 whole entry V559D/T670I): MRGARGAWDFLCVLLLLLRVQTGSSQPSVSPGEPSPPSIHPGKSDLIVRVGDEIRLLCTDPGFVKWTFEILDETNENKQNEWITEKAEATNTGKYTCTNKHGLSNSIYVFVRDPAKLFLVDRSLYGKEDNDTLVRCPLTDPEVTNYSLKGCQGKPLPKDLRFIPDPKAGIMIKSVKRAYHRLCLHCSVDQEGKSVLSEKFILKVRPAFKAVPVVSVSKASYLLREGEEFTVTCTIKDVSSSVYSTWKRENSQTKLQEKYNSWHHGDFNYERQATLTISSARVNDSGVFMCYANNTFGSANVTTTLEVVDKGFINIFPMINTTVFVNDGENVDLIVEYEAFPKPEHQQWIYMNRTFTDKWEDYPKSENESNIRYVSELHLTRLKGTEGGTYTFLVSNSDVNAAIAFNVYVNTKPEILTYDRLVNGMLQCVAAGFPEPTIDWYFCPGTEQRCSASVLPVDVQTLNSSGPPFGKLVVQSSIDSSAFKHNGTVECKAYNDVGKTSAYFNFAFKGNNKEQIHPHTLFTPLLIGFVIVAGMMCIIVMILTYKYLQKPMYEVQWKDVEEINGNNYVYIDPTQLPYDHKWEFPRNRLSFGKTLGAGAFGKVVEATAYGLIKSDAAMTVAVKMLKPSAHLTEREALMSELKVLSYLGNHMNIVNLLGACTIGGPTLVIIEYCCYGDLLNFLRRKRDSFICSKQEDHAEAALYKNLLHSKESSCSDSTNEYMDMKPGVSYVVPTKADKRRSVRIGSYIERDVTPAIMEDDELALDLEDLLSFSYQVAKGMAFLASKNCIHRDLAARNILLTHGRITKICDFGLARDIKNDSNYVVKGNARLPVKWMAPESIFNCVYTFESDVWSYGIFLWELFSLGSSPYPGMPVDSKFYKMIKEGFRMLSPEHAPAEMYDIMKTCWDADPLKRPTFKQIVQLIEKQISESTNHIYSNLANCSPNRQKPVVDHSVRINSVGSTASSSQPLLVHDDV
Chain of Insulin-like growth factor 1 receptor (Homo sapiens) (P08069 31-736 limits assumed): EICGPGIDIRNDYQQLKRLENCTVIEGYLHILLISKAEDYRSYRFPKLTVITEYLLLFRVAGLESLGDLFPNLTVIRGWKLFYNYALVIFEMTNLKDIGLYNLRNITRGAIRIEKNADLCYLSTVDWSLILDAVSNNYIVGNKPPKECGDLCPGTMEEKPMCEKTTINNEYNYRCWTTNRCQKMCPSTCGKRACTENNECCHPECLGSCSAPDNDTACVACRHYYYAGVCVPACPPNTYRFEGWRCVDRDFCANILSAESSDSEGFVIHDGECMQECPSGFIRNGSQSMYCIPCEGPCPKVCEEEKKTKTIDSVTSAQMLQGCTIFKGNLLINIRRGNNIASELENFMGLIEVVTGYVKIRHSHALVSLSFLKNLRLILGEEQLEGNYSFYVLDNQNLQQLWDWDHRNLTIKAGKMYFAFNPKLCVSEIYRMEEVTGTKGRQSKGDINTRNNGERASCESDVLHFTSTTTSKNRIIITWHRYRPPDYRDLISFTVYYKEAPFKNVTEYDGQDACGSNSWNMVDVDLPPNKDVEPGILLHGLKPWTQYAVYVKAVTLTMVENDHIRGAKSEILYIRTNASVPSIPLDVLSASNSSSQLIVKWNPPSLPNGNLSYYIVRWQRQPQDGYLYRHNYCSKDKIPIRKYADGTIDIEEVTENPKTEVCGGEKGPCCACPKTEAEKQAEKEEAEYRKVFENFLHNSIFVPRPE
Chain of Insulin-like growth factor 1 receptor (Homo sapiens) (P08069 741-1367 limits assumed): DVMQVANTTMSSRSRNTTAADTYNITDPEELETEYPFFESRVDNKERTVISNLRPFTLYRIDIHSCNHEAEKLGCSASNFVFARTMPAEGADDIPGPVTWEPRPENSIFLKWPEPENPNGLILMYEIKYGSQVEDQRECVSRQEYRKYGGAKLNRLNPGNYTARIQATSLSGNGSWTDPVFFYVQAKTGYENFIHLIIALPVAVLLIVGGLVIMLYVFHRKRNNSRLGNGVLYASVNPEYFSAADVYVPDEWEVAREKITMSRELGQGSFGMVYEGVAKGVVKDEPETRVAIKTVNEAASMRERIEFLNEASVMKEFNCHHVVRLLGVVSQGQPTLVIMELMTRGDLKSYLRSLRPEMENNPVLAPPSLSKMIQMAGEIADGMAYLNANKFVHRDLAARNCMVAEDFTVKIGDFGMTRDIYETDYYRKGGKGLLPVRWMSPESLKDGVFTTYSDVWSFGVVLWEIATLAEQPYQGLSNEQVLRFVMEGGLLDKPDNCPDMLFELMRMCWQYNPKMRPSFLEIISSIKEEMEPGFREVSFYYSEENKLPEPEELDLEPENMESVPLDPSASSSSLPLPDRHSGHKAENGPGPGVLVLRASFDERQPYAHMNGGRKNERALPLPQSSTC
Chain of Ephrin type-A receptor 7 (Homo sapiens) (Q15375 28-998 limits assumed): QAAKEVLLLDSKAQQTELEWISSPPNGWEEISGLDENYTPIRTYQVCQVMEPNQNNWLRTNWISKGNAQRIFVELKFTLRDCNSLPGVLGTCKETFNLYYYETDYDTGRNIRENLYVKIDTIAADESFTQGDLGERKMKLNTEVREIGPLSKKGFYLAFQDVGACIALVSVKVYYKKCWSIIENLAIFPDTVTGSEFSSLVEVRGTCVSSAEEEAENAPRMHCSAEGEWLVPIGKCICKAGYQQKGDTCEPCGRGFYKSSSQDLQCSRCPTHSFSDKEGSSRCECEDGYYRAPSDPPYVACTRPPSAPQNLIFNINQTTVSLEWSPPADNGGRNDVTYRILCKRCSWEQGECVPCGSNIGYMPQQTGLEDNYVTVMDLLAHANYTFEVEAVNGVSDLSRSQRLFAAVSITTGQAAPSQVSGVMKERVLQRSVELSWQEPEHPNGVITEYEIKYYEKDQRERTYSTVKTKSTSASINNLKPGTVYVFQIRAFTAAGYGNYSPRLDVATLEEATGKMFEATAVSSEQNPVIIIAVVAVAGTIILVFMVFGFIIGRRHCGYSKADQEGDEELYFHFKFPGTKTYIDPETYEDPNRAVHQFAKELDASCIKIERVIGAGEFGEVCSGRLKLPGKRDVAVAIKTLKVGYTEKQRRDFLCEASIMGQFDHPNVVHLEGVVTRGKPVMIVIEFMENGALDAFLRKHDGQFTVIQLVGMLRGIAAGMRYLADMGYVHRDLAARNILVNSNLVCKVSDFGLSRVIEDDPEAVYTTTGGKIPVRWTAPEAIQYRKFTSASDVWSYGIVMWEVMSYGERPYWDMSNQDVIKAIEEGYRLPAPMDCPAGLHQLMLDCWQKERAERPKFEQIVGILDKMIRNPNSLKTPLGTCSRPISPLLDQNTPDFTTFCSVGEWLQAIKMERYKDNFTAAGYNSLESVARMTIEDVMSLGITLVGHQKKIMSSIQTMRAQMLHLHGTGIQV
Chain of Phosphatidylinositol 4,5-bisphosphate 3-kinase catalytic subunit alpha isoform (Homo sapiens), P42336 [Q546K] (P42336 whole entry Q546K, canonical isoform): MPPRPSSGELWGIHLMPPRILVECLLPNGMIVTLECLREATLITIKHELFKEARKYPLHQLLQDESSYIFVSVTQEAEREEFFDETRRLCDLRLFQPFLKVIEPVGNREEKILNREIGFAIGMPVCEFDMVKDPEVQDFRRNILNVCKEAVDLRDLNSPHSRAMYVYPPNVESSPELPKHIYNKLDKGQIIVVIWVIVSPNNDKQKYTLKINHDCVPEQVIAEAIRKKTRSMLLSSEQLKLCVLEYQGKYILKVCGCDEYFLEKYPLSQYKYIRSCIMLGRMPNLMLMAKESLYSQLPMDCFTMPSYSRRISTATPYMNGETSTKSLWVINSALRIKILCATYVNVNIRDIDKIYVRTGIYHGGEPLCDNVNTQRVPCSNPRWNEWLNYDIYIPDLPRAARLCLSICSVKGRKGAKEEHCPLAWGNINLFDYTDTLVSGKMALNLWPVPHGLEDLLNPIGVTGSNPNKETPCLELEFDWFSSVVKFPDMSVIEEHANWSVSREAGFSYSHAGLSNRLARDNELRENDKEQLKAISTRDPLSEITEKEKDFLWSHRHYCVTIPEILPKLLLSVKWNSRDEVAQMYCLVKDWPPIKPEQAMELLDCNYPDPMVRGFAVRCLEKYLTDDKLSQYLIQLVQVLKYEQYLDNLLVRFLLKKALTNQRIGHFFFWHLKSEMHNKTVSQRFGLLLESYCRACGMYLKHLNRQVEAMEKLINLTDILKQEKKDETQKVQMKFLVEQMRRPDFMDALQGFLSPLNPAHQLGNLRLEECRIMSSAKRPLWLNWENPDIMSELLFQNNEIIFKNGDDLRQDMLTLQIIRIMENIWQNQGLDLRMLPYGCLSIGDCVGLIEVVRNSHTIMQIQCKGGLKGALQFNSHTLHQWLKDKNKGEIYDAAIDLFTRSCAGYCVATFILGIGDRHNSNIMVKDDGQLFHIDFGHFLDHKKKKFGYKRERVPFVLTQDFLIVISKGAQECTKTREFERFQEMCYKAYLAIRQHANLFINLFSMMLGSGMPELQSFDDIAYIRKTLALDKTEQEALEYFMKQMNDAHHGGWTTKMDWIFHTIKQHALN
Chain of Mast/stem cell growth factor receptor Kit (Homo sapiens), P10721 [D816V] (P10721 whole entry D816V): as the sequence (P10721 whole entry V559D/T670I) above, with D559V, I670T, D816V counted along it

On to `FC(F)(F)c1ccc(Cl)cc1CN1CCNc2ncc(-c3ccnc(N4CCNCC4)c3)cc21`, for which the inhibition is under 50% in experiment [1]; under 50% in [2]; under 50% in experiment [3]; under 50% in experiment [4]; 84% in experiment [5]; 76% in [6]. Also, the inhibition in [7], in experiment [8], in experiment [9], in experiment [10], in experiment [11] and in experiment [12] was under 50% throughout. Also, the inhibition in experiment [13] and in [14] was under 50% each time.

With `CN1CCN(c2ccc(-c3cnc4c(c3)N(Cc3cc(Cl)ccc3Cl)CCN4)cn2)CC1`, the inhibition in [1], in experiment [2], in experiment [3], in experiment [4], in experiment [5] and in [6] was under 50% each time. Besides, the inhibition in experiment [7], in [8], in [9], in experiment [10], in experiment [11] and in [12] was under 50% each time. Moreover, the inhibition in experiment [13] was 68%; in experiment [14] it was under 50%.

As to `COC1CCN(C(=O)c2ccc(-c3cnc4c(c3)N(Cc3cc(Cl)ccc3C(F)(F)F)CCN4)cc2)CC1`, the inhibition in experiment [1], in [2], in experiment [3], in [4], in [5] and in [6] was under 50% each time. Besides, the inhibition in [7], in experiment [9], in experiment [10], in experiment [12] and in experiment [13] was under 50% in each case.

In the case of `O=C(c1ccc(-c2cnc3c(c2)N(Cc2cc(Cl)ccc2C(F)(F)F)CCN3)cc1)N1CCCCC1`, the inhibition in experiment [1], in experiment [2], in [3], in experiment [4], in [5] and in experiment [6] was under 50% each time. Further, the inhibition in [7], in experiment [9], in experiment [10], in experiment [12] and in experiment [13] was under 50% each time.

For the compound `O=C(O)c1ccc(-c2cnc3c(c2)N(Cc2cc(Cl)ccc2C(F)(F)F)CCN3)cc1`, the inhibition in [1], in experiment [2], in experiment [3], in experiment [4], in experiment [5] and in experiment [6] was under 50% each time. Further, the inhibition in experiment [7], in [9], in experiment [10], in experiment [11], in [12] and in experiment [13] was under 50% each time.

`CN1CCN(c2ccc(-c3cnc4c(c3)N(Cc3cc(F)ccc3F)CCN4)cn2)CC1`: the inhibition in experiment [1], in experiment [2], in [3], in experiment [4], in experiment [5] and in experiment [6] was under 50% throughout. For the same compound, the inhibition in experiment [7], in experiment [8], in experiment [9], in experiment [10], in experiment [11] and in experiment [12] was under 50% each time. Besides, the inhibition was 71.9% in experiment [13] and under 50% in experiment [14].

With `O=C(c1ccc(-c2cnc3c(c2)N(Cc2cc(Cl)ccc2C(F)(F)F)CCN3)cc1)N1CCC(N2CCCC2)CC1`, the inhibition was under 50% in experiment [1]; 63.8% in [2]; under 50% in experiment [3]; under 50% in experiment [4]; under 50% in experiment [5]; under 50% in [6]. Further, the inhibition in experiment [7], in experiment [9], in [10], in [12] and in [13] was under 50% in each case.

For `CN1CCN(c2ccc(-c3cnc4c(c3)N(Cc3c(F)ccc(F)c3Cl)CCN4)cn2)CC1`, the inhibition in [1], in experiment [2], in [3], in experiment [4], in [5] and in experiment [6] was under 50% throughout. Besides, the inhibition is under 50% in [7]; under 50% in experiment [8]; 70% in [9]; under 50% in [10]; 74% in experiment [11]; under 50% in experiment [12]. The inhibition is 87% in experiment [13] and under 50% in [14].

Take `CC(=O)N1CCN(c2cc(-c3cnc4c(c3)N(Cc3cc(Cl)ccc3C(F)(F)F)CCN4)ccn2)CC1`: the inhibition in experiment [1], in experiment [2], in experiment [3], in experiment [4], in [5] and in experiment [6] was under 50% throughout. The inhibition in experiment [7], in experiment [8], in experiment [9], in [10], in experiment [11] and in [12] was under 50% each time. Moreover, the inhibition in experiment [13] and in experiment [14] was under 50% throughout.
